{"source": "paper PMC7501995", "about": "(Cell metabolism, 2020)", "key": {"[1]": {"system": "primary mouse hepatocytes", "test": "Gene expression by qRT-PCR in primary hepatocytes", "type": "cell-based", "how_it_was_run": "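Primary hepatocytes from male C57BL/6J, liver-specific glucagon receptor knockout or Txnip-deficient mice, seeded on collagen at 3×10^5 cells/well in serum-free DMEM. After 4 h attachment, medium changed and cells given varying test compound concentrations for 24 h. Pck1/G6pc read in the presence of glucagon. mRNA quantified by qRT-PCR; n = 3 for knockout hepatocytes.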"}, "[2]": {"system": "primary mouse hepatocytes", "test": "Hepatocyte glucose output", "type": "cell-based", "how_it_was_run": "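Hepatocytes were isolated from male C57BL/6J, liver-specific GcgR-knockout or Txnip-deficient mice and plated on collagen at 3 × 10^5 cells/well in serum-free DMEM. After 4 h attachment, they were treated 24h with graded test-compound concentrations. For the last 6h, cells were washed twice in PBS and placed in serum-, glucose- and phenol red-free DMEM, with or without lactate (10 mM) and/or glucagon (100 nM). Medium glucose was read colorimetrically and normalized to total protein; n = 3–4 mice.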"}, "TXNIP-deficient mice": {"system": "TXNIP-deficient mice", "test": "SRI-37330 treatment of TXNIP-deficient mice", "type": "in vivo, mouse"}, "[3]": {"system": "human islet gene expression", "test": "RNA sequencing of human islets", "type": "cell-based", "conditions": "25 mM glucose, 1 μM", "how_it_was_run": "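Human islets (IIDP; same-donor controls) held overnight at 5 mM glucose, then 24 h at 25 mM glucose with or without 1 µM test compound. RNA extracted with miRNeasy. Libraries prepared as TruSeq stranded mRNA and sequenced single-end at about 43 million reads/sample.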"}, "[4]": {"system": "polymerase II (Pol II) binding to the TXNIP promoter", "test": "Chromatin immunoprecipitation of Pol II in INS-1 cells", "type": "cell-based, rat", "conditions": "ChIP", "how_it_was_run": "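INS-1 cells crosslinked in 1% formaldehyde/PBS for 15 min, then quenched with glycine. Lysed in SDS/Triton buffer, pH 8.1, with protease inhibitors, and sonicated (10 × 30 s pulses). 500 µg precleared lysate incubated with 4 µg anti-Pol II antibody or control IgG overnight at 4°C; 1/10 kept as input. Complexes captured on Protein A-Sepharose for 3 h, then washed in lysis, wash, LiCl and TE buffers. Regions probed: E-box, upstream TXNIP and IRS2 site. n = 3 independent experiments.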"}, "[5]": {"system": "primary mouse hepatocytes", "test": "Hepatocyte cAMP production", "type": "cell-based", "how_it_was_run": "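Primary hepatocytes came from anesthetized lean chow-fed male C57BL/6J mice, liver-specific glucagon receptor knockout mice, or Txnip-deficient mice. They were plated on collagen at 3 × 10^5 cells/well in serum-free DMEM and left 4 h to attach. Medium was then changed and cells were exposed to graded test-compound concentrations with glucagon for 24h. Cells were washed twice in PBS and harvested in 0.1M HCl. Intracellular cAMP was measured by direct immunoassay; n = 3 independent experiments.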"}, "[6]": {"system": "C57BL/6J mice rendered diabetic by multiple low-dose STZ", "test": "Multiple low-dose STZ-induced diabetes in C57BL/6J mice", "type": "in vivo, mouse"}, "αTC1-6 alpha cells": {"system": "αTC1-6 alpha cells", "test": "Alpha cell glucagon expression and secretion", "type": "cell-based, mouse", "conditions": "αTC1-6 cells", "how_it_was_run": "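αTC1-6 mouse alpha cells grown in DMEM with 10% FBS, 16.7 mM glucose, 1 mM sodium pyruvate and 15 mM HEPES at 37°C, 5% CO2. Cells exposed to 5 µM test compound or vehicle for 1 h. Low-glucose secretion run at 1.67 mM glucose. Secreted glucagon measured by mouse glucagon ELISA; protein measured by BCA assay.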"}, "C57BL/6J mice": {"system": "C57BL/6J mice", "test": "Hyperinsulinemic-euglycemic clamp in lean C57BL/6J mice", "type": "in vivo, mouse", "how_it_was_run": "(§1)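 Lean C57BL/6J or db/db mice given a jugular vein catheter 5–6 days beforehand; treated with test compound and fasted overnight. 2 h hyperinsulinemic-euglycemic clamp run in awake mice with human insulin (150 mU/kg prime, then 2.5 mU/kg/min). Tissue uptake in gastrocnemius and epididymal WAT from 2-[14C]DG-6-phosphate, separated by ion-exchange, and the plasma 2-[14C]DG profile. n = 5–6 mice/group.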"}, "db/db mice": {"system": "db/db mice", "test": "Hyperinsulinemic-euglycemic clamp in db/db mice", "type": "in vivo, mouse", "how_it_was_run": "as §1"}, "[7]": {"system": "TXNIP expression in primary mouse islets", "test": "TXNIP expression by qPCR in primary mouse islets at high glucose", "type": "cell-based", "conditions": "25 mM glucose, 1 μM, 24 h", "how_it_was_run": "(§2)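 INS-1 cells, C57BL/6J mouse islets (collagenase XI-isolated) or human islets (at least three donors, same-donor controls) kept overnight in 5 mM glucose RPMI 1640. Then incubated 24 h in 25 mM glucose RPMI 1640 with or without 1 µM test compound. TXNIP and related mRNAs measured by qRT-PCR; n = 6 (INS-1) or 3 (mouse islets) independent experiments.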"}, "human TXNIP promoter": {"system": "human TXNIP promoter", "type": "cell-based", "conditions": "INS-1 cells, 25 mM glucose, 5 μM, 24 h", "how_it_was_run": "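INS-1 cells transfected with SV40-E-box or SV40-Control firefly plasmid (0.4 µg/mL) plus pRL-TK renilla control (10 ng/mL). After 18 h, switched to 5 mM glucose for 6 h, then to 25 mM glucose. Treated with or without 5 µM test compound for 24 h. Read by dual-luciferase assay; n = 6 independent experiments.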"}, "[8]": {"system": "TXNIP mRNA expression in INS-1 cells", "test": "TXNIP mRNA expression by qRT-PCR in INS-1 cells", "type": "cell-based", "conditions": "rat INS-1 cells, 25 mM glucose, 1 μM, 24 h, qPCR", "how_it_was_run": "as §2"}, "[9]": {"test": "Plasma concentration and oral bioavailability in mice", "type": "in vivo, mouse"}, "[10]": {"conditions": "GcgR−/−L hepatocytes, glucagon present"}}, "note": "Entries after “also recorded” stand apart in the source; their conditions may differ.", "data": [{"molecule": "CS(=O)(=O)NCC1CCCN(c2ncnc3ccc(C(F)(F)F)cc23)C1", "note": "(centres unmarked) [SRI-37330, N-((1-(6-(trifluoromethyl)quinazolin-4-yl)piperidin-3-yl)methyl)methanesulfonamide]", "values": [{"measurement": "effect on glucagon-induced expression of Pck1 and G6pc", "setting": "[1]; primary hepatocytes of liver-specific glucagon receptor knockout mice (GcgR−/−L)", "result": "completely blunted"}, {"measurement": "glucagon-induced expression of Pck1 and G6pc", "setting": "[1]; primary hepatocytes of wild-type C57BL/6J mice, 5 μM, 24h", "result": "inhibited"}, {"measurement": "TXNIP signaling genes in primary hepatocytes or livers", "setting": "[1]; primary hepatocytes or livers of treated mice", "result": "not affected"}, {"measurement": "hepatocyte glucose output", "setting": "[2]; [10]", "result": "no longer able to inhibit hepatocyte glucose output or cAMP production"}, {"measurement": "glucose output", "setting": "[2]; primary hepatocytes of TXNIP-deficient mice, glucagon present", "result": "maintained its ability to block glucose output and glucagon-induced cAMP production"}, {"measurement": "basal or stimulated glucose output in the absence of glucagon", "setting": "[2]; wild-type primary hepatocytes, 24h, no substrate or lactate", "result": "did not affect basal or stimulated glucose output"}, {"measurement": "glucose homeostasis and serum glucagon", "setting": "TXNIP-deficient mice", "result": "no longer able to further improve glucose homeostasis or lower serum glucagon levels"}, {"measurement": "serum glucagon levels", "setting": "TXNIP-deficient mice", "result": "even elevated"}, {"measurement": "BCL2L1 expression", "setting": "[3]; confirmed by qRT-PCR", "result": "upregulated"}, {"measurement": "CTGF expression", "setting": "[3]; confirmed by qRT-PCR", "result": "upregulated"}, {"measurement": "IGF-1R expression", "setting": "[3]; confirmed by qRT-PCR", "result": "upregulated"}, {"measurement": "MAFA expression", "setting": "[3]; confirmed by qRT-PCR", "result": "upregulated"}, {"measurement": "MLXIPL expression", "setting": "[3]; confirmed by qRT-PCR", "result": "downregulated"}, {"measurement": "NLRP1 expression", "setting": "[3]; confirmed by qRT-PCR", "result": "lower expression"}, {"measurement": "general transcription", "setting": "[3]; three donors, 24 h, RNA sequencing", "result": "does not inhibit general transcription"}, {"measurement": "Pol II binding to the E-box motif region of the TXNIP promoter", "setting": "[4]", "result": "effectively inhibited"}, {"measurement": "Pol II binding to upstream TXNIP promoter region and to IRS2 site", "setting": "[4]", "result": "but not to an upstream TXNIP promoter region or to an established Pol II binding site"}, {"measurement": "cAMP production", "setting": "[5]; [10]", "result": "no longer able to inhibit hepatocyte glucose output or cAMP production"}, {"measurement": "glucagon-induced cAMP production", "setting": "[5]; primary hepatocytes of TXNIP-deficient mice", "result": "maintained its ability to block glucose output and glucagon-induced cAMP production"}, {"measurement": "glucagon-induced production of cAMP", "setting": "[5]; wild-type primary hepatocytes, 24h, glucagon", "result": "significantly downregulated in a dose-dependent manner"}, {"measurement": "urine glucose, fold lower than in untreated or empagliflozin-treated animals", "setting": "[6]; STZ mice", "result": "more than 10 fold"}, {"measurement": "blood glucose control compared to metformin or empagliflozin", "setting": "[6]; STZ mice, drinking water", "result": "slightly better blood glucose control than metformin or empagliflozin"}, {"measurement": "body weight at the end of the experiment", "setting": "[6]; STZ mice, vs untreated", "result": "higher body weight"}, {"measurement": "fasting blood glucose", "setting": "[6]; STZ mice, vs untreated", "result": "lower fasting blood glucose"}, {"measurement": "fasting serum insulin", "setting": "[6]; STZ mice, vs untreated", "result": "higher; also recorded: almost two-fold elevation"}, {"measurement": "serum triglycerides", "setting": "[6]; STZ mice, only treatment with this effect", "result": "significantly lower serum triglycerides"}, {"measurement": "fasting serum glucagon, fold lower than untreated", "setting": "[6]; STZ-diabetic mice", "result": 3.6, "unit": "fold"}, {"measurement": "effectiveness by oral gavage twice a day", "setting": "[6]; STZ-induced diabetes, gavage 12 h apart", "result": "confirmed its effectiveness in obesity- as well as STZ-induced diabetes"}, {"measurement": "dose-dependence of glucose lowering", "setting": "[6]; oral gavage twice a day", "result": "dose-dependence of the glucose-lowering effects"}, {"measurement": "glucagon content", "setting": "αTC1-6 alpha cells; 5 μM, 1h", "result": "did not lower proglucgon gene expression or glucagon content"}, {"measurement": "glucagon secretion", "setting": "αTC1-6 alpha cells; 5 μM, 1h", "result": "significantly lower glucagon secretion"}, {"measurement": "proglucagon gene expression", "setting": "αTC1-6 alpha cells; 5 μM, 24 h", "result": "did not lower proglucgon gene expression or glucagon content"}, {"measurement": "glucagon secretion in the context of low glucose", "setting": "αTC1-6 alpha cells; 1.67 mM glucose", "result": "no effect on glucagon secretion"}, {"measurement": "glucagon secretion maximally stimulated by arginine and norepinephrine", "setting": "αTC1-6 alpha cells; arginine 20 mM, norepinephrine 10 μM", "result": "no longer able to inhibit glucagon secretion"}, {"measurement": "glucose infusion rates", "setting": "C57BL/6J mice; lean C57BL/6J mice", "result": "comparable between groups"}, {"measurement": "hepatic insulin action", "setting": "C57BL/6J mice; lean C57BL/6J mice", "result": "comparable between groups"}, {"measurement": "insulin-stimulated glucose uptake in white adipose tissue", "setting": "C57BL/6J mice; lean C57BL/6J mice, epididymal", "result": "comparable between groups"}, {"measurement": "insulin-stimulated glucose uptake in skeletal muscle", "setting": "C57BL/6J mice; lean C57BL/6J mice, gastrocnemius", "result": "comparable between groups"}, {"measurement": "basal hepatic glucose production", "setting": "C57BL/6J mice; lean awake C57BL/6J mice", "result": "significantly downregulated"}, {"measurement": "insulin sensitivity", "setting": "C57BL/6J mice; lean awake C57BL/6J mice", "result": "no alteration in insulin sensitivity"}, {"measurement": "basal hepatic glucose production", "setting": "db/db mice", "result": "significantly lower basal hepatic glucose production"}, {"measurement": "glucose infusion rate", "setting": "db/db mice", "result": "not significantly different"}, {"measurement": "hepatic insulin action", "setting": "db/db mice", "result": "not significantly different"}, {"measurement": "insulin-stimulated glucose uptake in skeletal muscle", "setting": "db/db mice", "result": "remained unchanged"}, {"measurement": "insulin-stimulated glucose uptake in white adipose tissue", "setting": "db/db mice", "result": "remained unchanged"}, {"measurement": "TXNIP expression in the context of high glucose", "setting": "[7]", "result": "significantly inhibit TXNIP expression"}, {"measurement": "effect on heterologous SV40 promoter coupled with the TXNIP E-box motif", "setting": "human TXNIP promoter", "result": "confer SRI-37330 responsiveness"}, {"measurement": "TXNIP expression in the context of high glucose", "setting": "[8]", "result": "significantly inhibit TXNIP expression"}, {"measurement": "average plasma concentration", "setting": "[9]; mice, 100 mg/kg/day in the drinking water", "result": 5, "unit": "µmol/L"}, {"measurement": "oral bioavailability", "setting": "[9]; mouse, in vivo, po", "result": "orally bioavailable"}]}]}
